Experimental data from ChEMBL document CHEMBL2384914, “Synthetic tactics of new class of 4-aminothieno[2,3-d]pyrimidine-6-carbonitrile derivatives acting as antimicrobial agents” (2013).

Assays:
Streptococcus pyogenes = test: Antibacterial activity against Streptococcus pyogenes MTCC 442 assessed as growth inhibition by broth microdilution method; assay type: functional
Escherichia coli = test: Antibacterial activity against Escherichia coli MTCC 443 assessed as growth inhibition by broth microdilution method; assay type: functional
Staphylococcus aureus = test: Antibacterial activity against Staphylococcus aureus MTCC 96 assessed as growth inhibition by broth microdilution method; assay type: functional
Pseudomonas aeruginosa = test: Antibacterial activity against Pseudomonas aeruginosa MTCC 441 assessed as growth inhibition by broth microdilution method; assay type: functional
Aspergillus clavatus [1] = test: Antifungal activity against Aspergillus clavatus MTCC 1323 assessed as growth inhibition by broth microdilution method; assay type: functional
Aspergillus niger = test: Antifungal activity against Aspergillus niger MTCC 282 assessed as growth inhibition by broth microdilution method; assay type: functional
In short: (§1)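 Fungal MTCC cultures were tested by broth microdilution with DMSO-diluted drug in serial dilutions, as a primary screen followed by a second dilution set for actives. MIC was the lowest concentration inhibiting growth. Each experiment was run three times and the MICs averaged.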

Candida albicans = test: Antifungal activity against Candida albicans MTCC 227 assessed as growth inhibition by broth microdilution method; assay type: functional; in short: as §1
Aspergillus clavatus [2] = details: MTCC 1323

Compound	MIC (Streptococcus pyogenes)	MIC (Escherichia coli)	MIC (Staphylococcus aureus)	MIC (Pseudomonas aeruginosa)	MIC (Aspergillus clavatus [1])	MIC (Aspergillus niger)	MIC (Candida albicans)	MIC (Aspergillus clavatus [2])
O=C(N[C@H](CO)[C@H](O)c1ccc([N+](=O)[O-])cc1)C(Cl)Cl [CHLORAMPHENICOL]	50 µg/mL	50 µg/mL	50 µg/mL	50 µg/mL	–	–	–	–
N#Cc1sc2ncnc(N3CCN(C(=O)C4COc5ccccc5O4)CC3)c2c1-c1ccc(Cl)cc1 (stereo not drawn)	125 µg/mL	100 µg/mL	100 µg/mL	250 µg/mL	1000 µg/mL	1000 µg/mL	250 µg/mL	–
CCn1cc(C(=O)O)c(=O)c2cc(F)c(N3CCNCC3)cc21 [NORFLOXACIN]	10 µg/mL	10 µg/mL	10 µg/mL	10 µg/mL	–	–	–	–
N#Cc1sc2ncnc(Nc3ccccc3Cl)c2c1-c1ccc(Cl)cc1	100 µg/mL	125 µg/mL	200 µg/mL	62.5 µg/mL	> 1000 µg/mL	> 1000 µg/mL	500 µg/mL	–
CCOC(=O)N1CCN(c2ncnc3sc(C#N)c(-c4ccc(Cl)cc4)c23)CC1	250 µg/mL	62.5 µg/mL	250 µg/mL	100 µg/mL	1000 µg/mL	1000 µg/mL	> 1000 µg/mL	–
O=C(O)c1cn(C2CC2)c2cc(N3CCNCC3)c(F)cc2c1=O [CIPROFLOXACIN]	50 µg/mL	25 µg/mL	50 µg/mL	–	–	–	–	–
N#Cc1sc2ncnc(N3CCN(c4nsc5ccccc45)CC3)c2c1-c1ccc(Cl)cc1	200 µg/mL	100 µg/mL	200 µg/mL	250 µg/mL	> 1000 µg/mL	> 1000 µg/mL	500 µg/mL	–
CCN(CC)c1ncnc2sc(C#N)c(-c3ccc(Cl)cc3)c12	200 µg/mL	200 µg/mL	200 µg/mL	250 µg/mL	> 1000 µg/mL	> 1000 µg/mL	1000 µg/mL	–
N#Cc1sc2nc[nH]c(=O)c2c1-c1ccc(Cl)cc1	250 µg/mL	100 µg/mL	200 µg/mL	62.5 µg/mL	> 1000 µg/mL	> 1000 µg/mL	500 µg/mL	–
CC1(C)S[C@@H]2[C@H](NC(=O)[C@H](N)c3ccccc3)C(=O)N2[C@H]1C(=O)O [AMPICILLIN]	100 µg/mL	100 µg/mL	250 µg/mL	–	–	–	–	–
COC1=CC(=O)C[C@@H](C)[C@]12Oc1c(Cl)c(OC)cc(OC)c1C2=O [GRISEOFULVIN]	–	–	–	–	100 µg/mL	100 µg/mL	500 µg/mL	–
Cc1ccccc1Nc1ncnc2sc(C#N)c(-c3ccc(Cl)cc3)c12	125 µg/mL	200 µg/mL	250 µg/mL	200 µg/mL	> 1000 µg/mL	> 1000 µg/mL	> 1000 µg/mL	–
N#Cc1sc2ncnc(N3CCN(c4cccc(Cl)c4Cl)CC3)c2c1-c1ccc(Cl)cc1	250 µg/mL	200 µg/mL	250 µg/mL	100 µg/mL	1000 µg/mL	500 µg/mL	1000 µg/mL	–
Cc1cccc(Nc2ncnc3sc(C#N)c(-c4ccc(Cl)cc4)c23)c1	250 µg/mL	250 µg/mL	250 µg/mL	200 µg/mL	> 1000 µg/mL	> 1000 µg/mL	> 1000 µg/mL	–
N#Cc1sc2ncnc(NCc3ccccc3)c2c1-c1ccc(Cl)cc1	125 µg/mL	250 µg/mL	100 µg/mL	250 µg/mL	1000 µg/mL	1000 µg/mL	1000 µg/mL	–
N#Cc1sc2ncnc(N3CCOCC3)c2c1-c1ccc(Cl)cc1	250 µg/mL	125 µg/mL	250 µg/mL	200 µg/mL	> 1000 µg/mL	> 1000 µg/mL	1000 µg/mL	–
NC(=O)c1sc2nc[nH]c(=O)c2c1-c1ccc(Cl)cc1	200 µg/mL	125 µg/mL	200 µg/mL	200 µg/mL	500 µg/mL	250 µg/mL	> 1000 µg/mL	–
N#Cc1sc2ncnc(Cl)c2c1-c1ccc(Cl)cc1	250 µg/mL	200 µg/mL	100 µg/mL	250 µg/mL	1000 µg/mL	1000 µg/mL	1000 µg/mL	–
N#Cc1sc2ncnc(Nc3cccc(Cl)c3)c2c1-c1ccc(Cl)cc1	250 µg/mL	100 µg/mL	200 µg/mL	100 µg/mL	500 µg/mL	500 µg/mL	> 1000 µg/mL	–
GENTAMICIN	0.5 µg/mL	0.05 µg/mL	0.25 µg/mL	1 µg/mL	–	–	–	–
NYSTATIN	–	–	–	–	–	100 µg/mL	100 µg/mL	100 µg/mL
N#Cc1sc2ncnc(N3CCCCC3)c2c1-c1ccc(Cl)cc1	200 µg/mL	250 µg/mL	125 µg/mL	250 µg/mL	> 1000 µg/mL	> 1000 µg/mL	250 µg/mL	–
NC(=O)c1sc(N)c(C(N)=O)c1-c1ccc(Cl)cc1	200 µg/mL	200 µg/mL	250 µg/mL	250 µg/mL	> 1000 µg/mL	> 1000 µg/mL	500 µg/mL	–
N#Cc1sc2ncnc(N3CCNCC3)c2c1-c1ccc(Cl)cc1	100 µg/mL	125 µg/mL	62.5 µg/mL	250 µg/mL	> 1000 µg/mL	1000 µg/mL	1000 µg/mL	–
